The results in this text go back to ChEMBL document CHEMBL1129618, “(+/-)-3-[4'-(N,N-dimethylamino)cinnamyl]benzazepine analogs: novel dopamine D1 receptor antagonists” (J Med Chem, 1996).

The target in experiment [1] is T1, D(1A) dopamine receptor (Rattus norvegicus, UniProt P18901). In words: Affinity for Dopamine receptor D1 binding measured by competition against [3H]-SCH- 23390 to rat striatal membrane. On the set-up: species or system Striatum. The method, boiled down:
(§1)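 Competition binding against [³H]SCH 23390 at D1 sites in rat striatal (caudate putamen) membranes. Ki values are means ± SEM of at least three determinations, each run in triplicate.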

For experiment [2], the target named is D(2) dopamine receptor (Rattus norvegicus, UniProt P61169). Briefly: Affinity for Dopamine receptor D2 binding measured by sulpiride […] to rat striatal membrane. On the set-up: species or system Striatum. The essentials:
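Competition binding against [³H]sulpiride at D2 sites in rat striatal (caudate putamen) membranes. Ki values are means ± SEM of at least three determinations, each run in triplicate.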

The target in experiment [3] is T1, D(1A) dopamine receptor. Briefly: Affinity for dopamine receptor D1 binding measured by competition against [3H]-SCH- 23390 to rat striatal membrane. Set-up: species or system Striatum. The essentials:
as §1

Experiment [4] concerns the target T1, D(1A) dopamine receptor. In words: Dopamine receptor D1 antagonistic activity as ability to block dopamine-stimulated adenylate cyclase in rat caudate. It counts as functional.

T1 sequence (P18901 whole entry): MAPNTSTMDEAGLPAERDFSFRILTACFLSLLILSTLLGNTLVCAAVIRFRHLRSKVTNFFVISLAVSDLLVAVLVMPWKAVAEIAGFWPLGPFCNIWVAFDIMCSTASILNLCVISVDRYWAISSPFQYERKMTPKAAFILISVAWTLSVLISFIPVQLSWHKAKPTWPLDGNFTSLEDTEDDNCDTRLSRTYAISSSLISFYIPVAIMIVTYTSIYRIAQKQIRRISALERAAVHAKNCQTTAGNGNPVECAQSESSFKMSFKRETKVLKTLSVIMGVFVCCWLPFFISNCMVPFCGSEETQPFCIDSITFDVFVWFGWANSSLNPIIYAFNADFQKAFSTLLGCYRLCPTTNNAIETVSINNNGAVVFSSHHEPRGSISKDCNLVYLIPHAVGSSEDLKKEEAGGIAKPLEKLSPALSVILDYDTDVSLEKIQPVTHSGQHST
Sequence of D(2) dopamine receptor (P61169 whole entry): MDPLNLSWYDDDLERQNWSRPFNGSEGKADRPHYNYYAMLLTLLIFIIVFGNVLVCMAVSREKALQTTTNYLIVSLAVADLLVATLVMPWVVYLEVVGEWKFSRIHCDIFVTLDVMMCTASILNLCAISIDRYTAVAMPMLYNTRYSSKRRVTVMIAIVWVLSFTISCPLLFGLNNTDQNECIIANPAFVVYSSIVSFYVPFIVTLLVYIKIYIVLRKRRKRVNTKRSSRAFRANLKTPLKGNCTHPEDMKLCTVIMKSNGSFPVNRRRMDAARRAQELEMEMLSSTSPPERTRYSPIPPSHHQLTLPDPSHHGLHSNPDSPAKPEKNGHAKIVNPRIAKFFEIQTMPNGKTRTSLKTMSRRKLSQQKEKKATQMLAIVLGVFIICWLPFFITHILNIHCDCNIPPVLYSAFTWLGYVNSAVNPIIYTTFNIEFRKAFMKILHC

On to `CN(C)c1ccc(CCN2CCc3cc(Cl)c(O)cc3C(c3ccccc3)C2)cc1` (stereo unspecified), for which the affinity in experiment [1], expressed as Ki, was 88.4 nM. As for `Oc1cc2c(cc1Br)CCN(C/C=C/c1ccccc1)CC2c1ccccc1` (stereo unspecified), the inhibition constant (Ki) entry in experiment [2] is “Insoluble”; in experiment [3], 209 nM. As to `CN(C)c1ccc(/C=C/CN2CCc3cc(Cl)c(O)cc3C(c3ccccc3)C2)cc1` (stereo unspecified), the inhibition constant (Ki) in experiment [2] (read-out: Ki) amounted to 345 nM; in experiment [4], 18.4 nM.

In the case of `CN(C)CCCCN1CCc2cc(Cl)c(O)cc2C(c2ccccc2)C1` (stereo unspecified), in experiment [2] (read-out: Ki), the inhibitory constant (Ki) was 3450 nM.

In the case of `COc1cc2c(cc1Br)CCN(C/C=C/c1ccc(N(C)C)cc1)CC2c1ccccc1` (stereo unspecified), in experiment [2] (read-out: Ki), the Ki worked out at 2000 nM.

As for `CN(C)c1ccc(/C=C/CN2CCc3cc(Br)c(O)cc3C(c3ccccc3)C2)cc1` (stereo unspecified), the inhibition constant Ki in experiment [2] (read-out: Ki) came to 858 nM; in experiment [3], 120 nM.

Regarding `CN(C)CCCCCCN1CCc2cc(Cl)c(O)cc2C(c2ccccc2)C1` (stereo unspecified), the Ki was determined as 4130 nM in experiment [2] (read-out: Ki) and 21 nM in experiment [4].

In general, Ki refers to a measure of affinity in units of concentration, obtained from inhibition or displacement.
